Data published in ChEMBL document CHEMBL6120993, “Cardenolides in Asclepias syriaca Seeds: Exploring the Legacy of Tadeus Reichstein” (J Nat Prod, 2025).

Key:
[1] = Inhibition of seed bug sodium/potassium-ATPase incubated for 20 mins by Spectrophotometric analysis; design: species or system Oncopeltus fasciatus
How it was run: (§1)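 Enzyme was porcine cerebral cortex Na+/K+-ATPase or dissected Oncopeltus fasciatus neural tissue. Six-point 1/10 series (5 × 10⁻³ to 5 × 10⁻⁸ M, in 20% DMSO/H2O) was diluted 1:5 into Tris-buffered ATP, NaCl, KCl, MgCl2 and enzyme, then held 20 min at 37 °C with shaking. SDS stop; Taussky–Shorr phosphate read at 700 nm. KCl-free background contained 10 mM ouabain. Technical triplicates; ouabain reference; 4-parameter logistic mixed model gave IC50.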

[2] = Inhibition of porcine sodium/potassium-ATPase incubated for 20 mins by Spectrophotometric analysis; design: species or system Sus scrofa domesticus; how it was run: as §1

| Structure (SMILES) | IC50 [1] | IC50 [2] |
| --- | --- | --- |
| C[C@@H]1O[C@@H](O[C@H]2C[C@@H](O)[C@]3(CO)[C@H]4[C@H](O)C[C@]5(C)[C@@H](C6=CC(=O)OC6)CC[C@]5(O)[C@@H]4CC[C@]3(O)C2)[C@H](O)[C@H](O)[C@H]1O [OUABAIN] | 2100 µM | 0.7 µM |
| C[C@@H]1C[C@@H](O[C@@H]2O[C@H](CO)[C@@H](O)[C@H](O)[C@H]2O)[C@]2(O)O[C@@H]3C[C@@]4(C)[C@@H](C[C@@H]5O[C@]56[C@@H]4[C@H](O)C(=O)[C@]4(C)[C@@H](C5=CC(=O)OC5)CC[C@]64O)C[C@H]3O[C@@H]2O1 | 640 µM | 0.9 µM |
| C[C@@H]1C[C@@H](O[C@@H]2O[C@H](CO)[C@@H](O)[C@H](O)[C@H]2O)[C@]2(O)O[C@@H]3C[C@@]4(C)[C@@H](C[C@@H]5O[C@]56[C@@H]4[C@H](O)[C@H](O)[C@]4(C)[C@@H](C5=CC(=O)OC5)CC[C@@]46O)C[C@H]3O[C@@H]2O1 | 1960 µM | 2.2 µM |
| C[C@H]1O[C@@H](O[C@H]2CC[C@@]3(C)[C@H](C2)C[C@@H]2O[C@]24[C@@H]3CC[C@]2(C)[C@@H](C3=CC(=O)OC3)CC[C@]42O)[C@H](O)[C@H](O)[C@@H]1O[C@@H]1O[C@H](CO)[C@@H](O)[C@H](O)[C@H]1O | 830 µM | 1.1 µM |
| C[C@H]1O[C@@H](O[C@H]2CC[C@@]3(C)[C@H](C2)C[C@@H]2O[C@]24[C@@H]3C[C@@H](O)[C@]2(C)[C@@H](C3=CC(=O)OC3)CC[C@@]24O)[C@H](O)[C@H](O)[C@@H]1O[C@@H]1O[C@H](CO)[C@@H](O)[C@H](O)[C@H]1O | 1040 µM | 1.4 µM |
| C[C@H]1O[C@@H](O[C@H]2CC[C@@]3(C)[C@@H](CC[C@@H]4[C@@H]3C[C@@H](O)[C@]3(C)[C@@H](C5=CC(=O)OC5)CC[C@]43O)C2)[C@H](O)[C@H](O)[C@@H]1O[C@@H]1O[C@H](CO)[C@@H](O)[C@H](O)[C@H]1O | 220 µM | 1.1 µM |
| C[C@@H]1C[C@@]2(N=CCS2)[C@]2(O)O[C@@H]3C[C@@]4(C)[C@@H](C[C@@H]5O[C@]56[C@@H]4[C@H](O)C(=O)[C@]4(C)[C@@H](C5=CC(=O)OC5)CC[C@]64O)C[C@H]3O[C@@H]2O1 | 220 µM | 0.9 µM |
| C[C@H]1O[C@@H](O[C@H]2CC[C@@]3(C)[C@H](C2)C[C@@H]2O[C@]24[C@@H]3C[C@@H](O)[C@]2(C)[C@@H](C3=CC(=O)OC3)CC[C@@]24O)[C@H](O)[C@H](O)[C@@H]1O | 1080 µM | 1.4 µM |
